Calls of active or inactive are those of the source. No cut-off for these calls is given here.
Tests used:
[1] = system: Rattus norvegicus; assay: Anticonvulsant activity in rat assessed as protection against maximal electric shock-induced seizures at 30 mg/kg, po measured after 2 hrs; assay type: functional, organism-based
Method in brief: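 Rats dosed ip or orally as 0.5% methylcellulose suspension; maximal electroshock at listed time. Protection = abolition of hindlimb tonic extension; 4 rats per group, scored protected/tested.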

[2] = system: Mus musculus; assay: Anticonvulsant activity in mouse assessed as protection against 6 Hz psychomotor seizure at 20 mg/kg, ip after […]; assay type: functional, organism-based
[3] = Ratio of drug level in brain to plasma in CD1 mouse at 1 mg/kg, iv administered as single dose measured after 120 mins by LC/ESI-MS/MS analysis; assay type: ADME, organism-based; conditions: brain and plasma, read-out: BPR
[4] = system: Mus musculus; assay: Neurotoxicity in mouse at 300 mg/kg, ip after 0.5 hrs by rotarod test; assay type: toxicity, organism-based; conditions: in vivo
Method in brief: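 Mice were dosed ip with compound suspended in 0.5% methylcellulose. Rotarod: a 1 in. knurled rod turning at 6 rpm. Neurotoxicity was scored as failure to stay on the rod for at least 1 min in each of three trials. Results are given as the number of animals affected out of the number tested.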

[5] = system: Mus musculus; assay: Anticonvulsant activity in ip dosed mouse assessed as protection against maximal electric shock-induced seizures measured after […]; assay type: functional
[6] = system: Mus musculus; assay: Anticonvulsant activity in ip dosed mouse assessed as protection against subcutaneous pentylenetetrazol-induced seizures measured after […]; assay type: functional
[7] = system: Vibrio harveyi; assay: Mutagenicity in Vibrio harveyi BB7X assessed as number of colonies after 48 hrs (reference value: 15 to 16 no_unit); assay type: ADME, organism-based; conditions: in vivo
Method in brief: (§1)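 Vibrio harveyi mutagenicity test: test compound was added to exponentially growing cultures (A600 = 0.1, 30 °C) and grown to OD600 0.3–0.4. Then 5 × 10^6 cells were plated on BOSS agar with neomycin (final 100 µg/mL) and incubated 48 h at 30 °C. Neomycin-resistant colonies were counted. Triplicate; controls were water, DMSO and NQNO 40 ng/mL.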

[8] = system: Vibrio harveyi; assay: Mutagenicity in Vibrio harveyi BB7M assessed as number of colonies after 48 hrs (reference value: 13 to 14 no_unit); assay type: ADME, organism-based; conditions: in vivo; method in brief: as §1
[9] = system: Vibrio harveyi; assay: Mutagenicity in Vibrio harveyi BB7XM assessed as number of colonies after 48 hrs (reference value: 14 no_unit); assay type: ADME, organism-based; conditions: in vivo; method in brief: as §1
[10] = system: Vibrio harveyi; assay: Antimutagenic activity against Vibrio harveyi BB7X assessed as inhibition of NQNO-induced mutagenicity after 48 hrs; assay type: functional
Method in brief: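 V. harveyi cultures grown exponentially to A600 0.1 at 30 °C, exposed to test compound for 15 min, then to NQNO, and grown on to A600 0.3–0.4. 5 × 10⁶ cells plated on BOSS agar with neomycin (100, final). Neomycin-resistant colonies counted after 48 h at 30 °C. Result given as % inhibition of NQNO mutagenicity; three independent repeats.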

[11] = Half life in CD1 mouse plasma at 1 mg/kg, iv measured up to 240 mins by LC/ESI-MS/MS analysis; assay type: ADME, organism-based
Method in brief: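 Male CD1 mice, fasted overnight, were dosed iv at 1 mg/kg. Under ketamine/xylazine, blood was collected at 0, 5, 15, 30, 60, 120 and 240 min, one sample per animal, four mice per time point. Plasma concentrations were measured by LC/ESI-MS/MS. Terminal t1/2 was taken as 0.693/kz, with kz from log-linear regression, using non-compartmental analysis.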

[12] = system: Mus musculus; assay: Volume of distribution in steady state in CD1 mouse plasma at 1 mg/kg, iv measured up to 240 mins by LC/ESI-MS/MS analysis; assay type: ADME, organism-based; conditions: in vivo, 4 h
[13] = MRT in CD1 mouse plasma at 12.92 mg/kg, ig measured up to 240 mins by LC/ESI-MS/MS analysis; assay type: ADME, organism-based; conditions: po
[14] = system: Mus musculus; assay: AUMC (0 to infinity) in CD1 mouse plasma at 12.92 mg/kg, ig measured up to 240 mins by LC/ESI-MS/MS analysis; assay type: ADME, organism-based; conditions: in vivo, po, 4 h
[15] = system: Mus musculus; assay: Half life in CD1 mouse plasma at 12.92 mg/kg, ip measured up to 240 mins by LC/ESI-MS/MS analysis; assay type: ADME, organism-based; conditions: in vivo, 4 h
[16] = Tmax in CD1 mouse brain at 1 mg/kg, iv measured up to 240 mins by LC/ESI-MS/MS analysis; assay type: ADME, organism-based
[17] = AUC (0 to infinity) in CD1 mouse brain at 12.92 mg/kg, ig measured up to 240 mins by LC/ESI-MS/MS analysis; assay type: ADME, organism-based; design: dose 12.92 mg/kg, route […], time infinity; conditions: po
[18] = MRT in CD1 mouse brain at 12.92 mg/kg, ig measured up to 240 mins by LC/ESI-MS/MS analysis; assay type: ADME, organism-based; conditions: po
[19] = Tmax in CD1 mouse brain at 12.92 mg/kg, ig measured up to 240 mins by LC/ESI-MS/MS analysis; assay type: ADME, organism-based; conditions: po
[20] = AUC (0 to infinity) in CD1 mouse brain at 12.92 mg/kg, ip measured up to 240 mins by LC/ESI-MS/MS analysis; assay type: ADME, organism-based; design: dose 12.92 mg/kg, route intraperitoneal, time infinity
[21] = MRT in CD1 mouse brain at 12.92 mg/kg, ip measured up to 240 mins by LC/ESI-MS/MS analysis; assay type: ADME, organism-based
[22] = Ratio of drug level in brain to plasma in CD1 mouse at 1 mg/kg, iv administered as single dose measured after 5 mins by LC/ESI-MS/MS analysis; assay type: ADME, organism-based; conditions: brain and plasma, read-out: BPR
[23] = Ratio of drug level in brain to plasma in CD1 mouse at 12.92 mg/kg, ig administered as single dose measured after 5 mins by LC/ESI-MS/MS analysis; assay type: ADME, organism-based; conditions: brain and plasma, po, read-out: BPR
[24] = Ratio of drug level in brain to plasma in CD1 mouse at 12.92 mg/kg, ig administered as single dose measured after 15 mins by LC/ESI-MS/MS analysis; assay type: ADME, organism-based; conditions: brain and plasma, po, read-out: BPR
[25] = Ratio of drug level in brain to plasma in CD1 mouse at 12.92 mg/kg, ig administered as single dose measured after 60 mins by LC/ESI-MS/MS analysis; assay type: ADME, organism-based; conditions: brain and plasma, po, read-out: BPR
[26] = Ratio of drug level in brain to plasma in CD1 mouse at 12.92 mg/kg, ig administered as single dose measured after 120 mins by LC/ESI-MS/MS analysis; assay type: ADME, organism-based; conditions: brain and plasma, po, read-out: BPR
[27] = system: Mus musculus; assay: Anticonvulsant activity in mouse assessed as protection against 6 Hz psychomotor seizure at 50 mg/kg, ip after 0.5 hrs; assay type: functional, organism-based
Method in brief: (§2)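 Suspension in 0.5% methylcellulose given ip to mice; corneal stimulation with 0.2 ms monopolar rectangular pulses at 6 Hz for 3 s from a constant current device, mice restrained then released to observation cage. Protected if normal exploratory behaviour resumed within 10 s of stimulation. Scored as protected/tested, 4 mice per group.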

[28] = system: Mus musculus; assay: Anticonvulsant activity in mouse assessed as protection against 6 Hz psychomotor seizure at 50 mg/kg, ip after 2 hrs; assay type: functional, organism-based; method in brief: as §2
[29] = system: Rattus norvegicus; assay: Anticonvulsant activity in pilocarpine-induced status epilepticus Sprague-Dawley rat model at 30 mg/kg, ip after […] during post stage 3 seizure; assay type: functional, organism-based
[30] = system: Rattus norvegicus; assay: Anticonvulsant activity in pilocarpine-induced status epilepticus Sprague-Dawley rat model at 100 mg/kg, ip after 4 hrs during post stage 3 seizure; assay type: functional, organism-based
Method in brief: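 Rats given pilocarpine 50 mg/kg ip and observed to first convulsive seizure (Racine stage 3–5, time zero); test drug then given ip in 0.5% methylcellulose. Efficacy = halting further stage 3–5 convulsive seizures; scored protected/tested, time after first stage 3 seizure.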

In the case of `Cc1cccc(C)c1OCCOCCN[C@@H](C)CO`, the Activity [1] is reported as “inactive” and the Activity [2] is reported as “inactive”.

In the case of `Cc1cccc(C)c1OCCOCCN[C@H](C)CO.Cl`, the Kp at 2 h [3] is reported as 6.66, the Activity [4] is reported as “Toxic” and the ED50 [5] is reported as 12.9 mg/kg. For the same compound, the ED50 [6] was over 45 mg/kg, the Activity [7] was 25 and the Activity [8] was 22. The Activity [9] was 18, the “inhibition (INH)” value [10] was 7% and the half-life [11] was 51.5 min. The Vdss [12] was 0.8997 L/kg, the MRT [13] was 40.3 min and the AUMC [14] was 266 ng·h²/mL. It also gave a t1/2 [15] of 77.2 min, a Tmax [16] of 5 min and an AUC(0-inf) [17] of 1220 µg·h/mL. For the same compound, the MRT [18] was 73.8 min, the Tmax [19] was 5 min and the AUC(0-inf) [20] was 2.16 µg·h/mL. The MRT [21] was 83.1 min, the Kp at 5 min [22] was 5.27 and the Kp at 5 min [23] was 1.73. The Kp at […] [24] was 2.67, the Kp at 1 h [25] was 5.95 and the Kp at 2 h [26] was 3.18.

In the case of `Cc1cccc(C)c1OCCOCCN[C@H](C)CO`, the Activity [27] is reported as “Active”, the Activity [28] is reported as “inactive” and the Activity [29] is reported as “inactive”. For the same compound, the Activity [30] was “inactive”.

Reference: ChEMBL document CHEMBL3774372, “Design, physico-chemical properties and biological evaluation of some new N-[(phenoxy)alkyl]- and N-{2-[2-(phenoxy)ethoxy]ethyl}aminoalkanols as anticonvulsant agents” (Bioorg Med Chem, 2016)
